This note sets out measurements from ChEMBL document CHEMBL3997850 (ACS Med Chem Lett, 2017).

Each structure is given as a SMILES string.

The subject of series [1] is Rattus norvegicus. The series can be described thus: AUC in rat at 5 mg/kg, iv or 5 mg/kg, po by LC/MS/MS analysis. Conditions: in vivo. The series is classed as ADME, organism-based. Put shortly: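 Male rats, 5 mg/kg IV in 10% DMAC/saline or 5 mg/kg oral in 0.5% aqueous methylcellulose. Plasma (EDTA) sampled pre-dose to 24 h. Quantified by acetonitrile precipitation and LC/MS/MS (2–10000 nM range, 0.1 mL). Non-compartmental analysis of concentration–time data.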

Series [2] deals with Liver. Description: Intrinsic clearance in rat hepatic S9 fraction at 5 uM in presence of UDPGA/NADPH measured over 30 mins by LC/MS analysis. The series is classed as ADME, tissue-based. The settings on record: s9, 0.5 h. In short, it runs like this:
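Rat hepatic S9 (2 mg/mL protein) with compound 5 µM, 50 mM Tris-HCl pH 7.5, 8 mM MgCl2, 2 mM NADPH, 2 mM UDPGA, 12.7 µM alamethicin, 37 °C. Reaction started with S9. Aliquots taken over 0–30 min, quenched with acetonitrile, analyzed by LC/MS.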

The test system of series [3] is Canis familiaris. The series can be described thus: Toxicity in dog assessed as change in body weight up to 500 mg/kg/day after 28 days. The settings on record: in vivo, 672 h. The series is classed as organism-based, Canis lupus familiaris.
Series [4] is described as follows: Half life in beagle dog at 10 mg/kg, po by LC/MS/MS analysis. The series is classed as ADME, organism-based, Canis lupus familiaris. The settings on record: in vivo. Put shortly:
(§1)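 Male beagle dogs dosed 5 mg/kg IV in 10% DMAC in saline or 10 mg/kg oral in 5% DMAC in 0.5% methylcellulose. EDTA blood taken from pre-dose to 24 h and spun to plasma. Plasma proteins precipitated with acetonitrile, then LC/MS/MS (linear 2–10000 nM, 0.1 mL plasma). Parameters derived by non-compartmental analysis.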

The target of series [5] is T1, Cytochrome P450 2C8 (Homo sapiens, UniProt P10632).
T1 sequence (P10632 whole entry): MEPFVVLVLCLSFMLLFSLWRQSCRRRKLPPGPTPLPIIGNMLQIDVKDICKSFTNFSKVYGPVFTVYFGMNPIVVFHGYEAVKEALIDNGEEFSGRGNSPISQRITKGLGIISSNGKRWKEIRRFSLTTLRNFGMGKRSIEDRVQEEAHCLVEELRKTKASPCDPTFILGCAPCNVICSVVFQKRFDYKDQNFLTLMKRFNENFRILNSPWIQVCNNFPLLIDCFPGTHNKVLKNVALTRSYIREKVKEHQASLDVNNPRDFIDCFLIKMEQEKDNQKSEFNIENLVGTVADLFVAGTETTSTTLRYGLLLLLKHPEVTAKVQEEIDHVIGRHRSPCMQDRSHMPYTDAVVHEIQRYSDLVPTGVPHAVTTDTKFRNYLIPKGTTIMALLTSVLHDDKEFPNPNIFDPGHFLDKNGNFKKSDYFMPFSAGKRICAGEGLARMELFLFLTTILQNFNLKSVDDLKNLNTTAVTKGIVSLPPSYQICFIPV
Description: Inhibition of recombinant human CYP2C8 assessed as decrease in conversion of dibenzylfluoresein to fluorescein by fluorimetric method. The series is classed as ADME. Conditions: recombinant enzyme. In short, it runs like this:
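Recombinant human CYP2C8; dibenzylfluorescein at Km concentration converted to fluorescein, measured fluorimetrically. Inhibitor range 0–25 µM.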

In series [6] the target is Cytochrome P450 3A4 (Homo sapiens, UniProt P08684). The series can be described thus: Inhibition of recombinant human CYP3A4 assessed as decrease in hydroxylation of 7-benzyloxy-4-trifluoromethyl-coumarin by fluorescence assay. The series is classed as ADME. The settings on record: recombinant enzyme. In short, it runs like this: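 Recombinant human CYP1A2 or CYP3A4 with 7-benzyloxy-4-trifluoromethyl-coumarin at Km concentration; hydroxylation read by fluorescence. Inhibitor tested at 0–25 µM.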
Chain of Cytochrome P450 3A4 (P08684 whole entry): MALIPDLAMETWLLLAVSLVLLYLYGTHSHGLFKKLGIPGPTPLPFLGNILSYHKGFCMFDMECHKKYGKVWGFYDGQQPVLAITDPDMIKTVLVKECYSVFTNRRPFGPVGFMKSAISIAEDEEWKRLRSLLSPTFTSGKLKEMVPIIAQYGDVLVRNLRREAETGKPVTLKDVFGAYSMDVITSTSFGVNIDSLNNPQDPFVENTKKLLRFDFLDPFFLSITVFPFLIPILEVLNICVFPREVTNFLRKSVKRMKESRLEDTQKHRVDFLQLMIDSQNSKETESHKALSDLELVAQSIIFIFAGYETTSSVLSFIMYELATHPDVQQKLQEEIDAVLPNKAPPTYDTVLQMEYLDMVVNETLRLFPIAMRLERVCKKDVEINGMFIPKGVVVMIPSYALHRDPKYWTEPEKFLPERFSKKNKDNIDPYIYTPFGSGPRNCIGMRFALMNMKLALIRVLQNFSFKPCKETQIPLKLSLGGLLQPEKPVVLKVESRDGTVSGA

The subject of series [7] is Canis familiaris. Description: Toxicity in dog up to 500 mg/kg/day after 28 days by histopathology test. The series is classed as organism-based, Canis lupus familiaris. Conditions: in vivo, 672 h.
Series [8] concerns the target T2, Nuclear receptor subfamily 1 group I member 2 (Homo sapiens, UniProt O75469).
T2 sequence (O75469 whole entry): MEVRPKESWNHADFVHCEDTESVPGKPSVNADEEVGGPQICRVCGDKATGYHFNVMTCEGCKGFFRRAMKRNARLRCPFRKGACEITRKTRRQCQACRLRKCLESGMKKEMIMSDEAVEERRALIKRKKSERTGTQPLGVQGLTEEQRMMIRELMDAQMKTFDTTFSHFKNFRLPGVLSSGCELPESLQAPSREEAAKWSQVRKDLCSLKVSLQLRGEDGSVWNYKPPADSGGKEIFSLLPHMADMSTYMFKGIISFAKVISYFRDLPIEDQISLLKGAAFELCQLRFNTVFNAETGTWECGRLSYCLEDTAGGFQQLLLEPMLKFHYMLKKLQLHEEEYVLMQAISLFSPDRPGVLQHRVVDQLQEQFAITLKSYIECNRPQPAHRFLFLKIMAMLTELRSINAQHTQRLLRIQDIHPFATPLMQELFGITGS
The series can be described thus: Induction of PXR (unknown origin) expressed in human HepG2 cells after 24 hrs by dual-glo luciferase reporter gene assay. The format is ADME, cell-based. In short, it runs like this: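 HepG2 cells transfected with human or rat PXR/CYP3A4 reporter, grown 24 h in phenol-red-free MEM with 2 mM L-glutamine and 10% charcoal-stripped FBS at 37 °C, 5% CO2. Compound added at 10 µM final with 0.6% DMSO for 24 h. Dual-Glo firefly then Renilla luminescence read; firefly/Renilla ratio normalized to control-compound wells as % induction.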
(In general: A reporter such as luciferase makes a cellular process visible.)

The test system of series [9] is Mus musculus. The series can be described thus: Toxicity in mouse assessed as effect on food consumption up to 2000 mg/kg/day after 28 days. The settings on record: in vivo, 672 h. The series is classed as organism-based.
A short description of series [10]: Volume of distribution at steady state in beagle dog at 5 mg/kg, iv or 10 mg/kg, po by LC/MS/MS analysis. The settings on record: in vivo, read-out: Vdss. The format is ADME, organism-based, Canis lupus familiaris. Put shortly: as §1
In series [11] the test system is Cynomolgus monkey. The series can be described thus: AUC in cynomolgus monkey at 4 mg/kg, iv or 10 mg/kg, po by LC/MS/MS analysis. Conditions: in vivo. The format is ADME, organism-based, Macaca fascicularis. Put shortly: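 Male cynomolgus monkeys given 4 mg/kg IV (5% DMAC, 40% propylene glycol in saline) or 10 mg/kg orally (0.5% methylcellulose). EDTA plasma collected pre-dose through 24 h. Acetonitrile protein precipitation, then LC/MS/MS quantification, linear 2–10000 nM. PK parameters by standard non-compartmental methods.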

The term AUC denotes concentration integrated over time. A word on the half-life: it is the time needed for the level to fall by half in the phase considered.

With `NS(=O)(=O)NCCNc1nonc1C(=NO)Nc1ccc(F)c(Br)c1` [EPACADOSTAT], the values for the AUC in series [1] and in [11] were 1.3 µM·h and 9.3 µM·h, respectively. Also, in [2], the CLH turned out to be 12 mL/min/kg. In addition, the Activity result was “Non-Toxic” in [3], “Non-Toxic” in series [7], “Not Active” in series [8] and “Non-Toxic” in series [9]. The molecule also had a half-life in [4] of 4.9 h. The “inhibition (INH)” value in series [5] and in series [6] was “Not Active” throughout. In series [10], the Vd was found to be 0.7 L/kg.
